Consider 3 compounds from ChEMBL document CHEMBL2021903, “3-Deoxy-3,4-dehydro analogs of XM462. Preparation and activity on sphingolipid metabolism and cell fate” (Bioorg Med Chem, 2012).

The structures appear in SMILES notation. Active and inactive are the calls of the source. No cut-off for these calls is given here.

The subject of assay [1] is HCT-116. As to the kind of experiment: Effect on sphingolipidome in human HCT116 cells assessed as reduction in sphingomyelins per 10^6 cells at 10 uM after 14 hrs by UPLC-TOF analysis relative to control. It is filed as functional, cell-based. In short, it runs like this:
(§1)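 Cells incubated with compound at 10 µM, 24 h (A549) or 14 h (HCT116); lipids then extracted and profiled. Long-chain bases and phosphates were read by LC-MS/MS (positive electrospray, selected reaction monitoring, C17-dihydrosphingosine and C17-dihydrosphingosine-1-phosphate transitions monitored). Amounts expressed as pmol per 10⁶ cells. Mean ± SD of triplicates; unpaired two-tailed t-test versus control.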

Assay [2] concerns HCT-116. In words: Effect on sphingolipidome in human HCT116 cells assessed as reduction in C16-sphingomyelin per 10^6 cells at 10 uM after 14 hrs by UPLC-TOF analysis relative to control. It is filed as functional, cell-based. In short, it runs like this:
as §1

Assay [3] concerns A549. As to the kind of experiment: Effect on sphingolipidome in human A549 cells assessed as increase in dihydroceramide per 10^6 cells at 10 uM after 24 hrs by UPLC-TOF analysis relative to control. In kind it is functional. In short, it runs like this:
as §1

The test system of assay [4] is HCT-116. As to the kind of experiment: Effect on sphingolipidome in human HCT116 cells assessed as reduction in C24-ceramide per 10^6 cells at 10 uM after 14 hrs by UPLC-TOF analysis relative to control. It is filed as functional, cell-based. An outline of the steps:
as §1

Assay [5] relates to HCT-116. In words: Effect on sphingolipidome in human HCT116 cells assessed as sphingosine-1-phosphate level per 10^6 cells at 10 uM after 14 hrs by UPLC-TOF analysis (reference value: 1.49 +/- 0.70/10^6 cells). In kind it is functional. An outline of the steps:
as §1

The subject of assay [6] is HCT-116. As to the kind of experiment: Induction of […] in human HCT116 cells at 20 uM after 14 hrs by Annexin V-propidium iodide staining based flow cytometry. In kind it is functional. (In general: A flow cytometer gives signals particle by particle.)
For assay [7], the system named is HCT-116. In words: Effect on sphingolipidome in human HCT116 cells assessed as reduction in glucosylceramides per 10^6 cells at 10 uM after 14 hrs by UPLC-TOF analysis relative to control. In kind it is functional, cell-based. An outline of the steps: as §1
Assay [8] relates to HCT-116. As to the kind of experiment: Effect on sphingolipidome in human HCT116 cells assessed as increase in C18-ceramide per 10^6 cells at 10 uM after 14 hrs by UPLC-TOF analysis relative to control (reference value: 3.9 +/- 0.3 pmol/10^6 cells). It is filed as functional. In short, it runs like this: as §1
Assay [9] concerns HCT-116. As to the kind of experiment: Effect on sphingolipidome in human HCT116 cells assessed as increase in dihydrosphingomyelins per 10^6 cells at 10 uM after 14 hrs by UPLC-TOF analysis relative to control. In kind it is functional, cell-based. In short, it runs like this:
as §1

Assay [10] has as its system HCT-116. As to the kind of experiment: Effect on sphingolipidome in human HCT116 cells assessed as dihydrosphingosine-1-phosphate level per 10^6 cells at 10 uM after 14 hrs […] relative to control. In kind it is functional, cell-based.
Assay [11] has as its system HCT-116. As to the kind of experiment: Effect on sphingolipidome in human HCT116 cells assessed as increase in glucosyldihydroceramides per 10^6 cells at 10 uM after 14 hrs by UPLC-TOF analysis relative to control. It is filed as functional, cell-based. In short, it runs like this:
as §1

In assay [12] the target is T1, Lysosomal acid glucosylceramidase (Homo sapiens) (UniProt P04062).
T1 sequence (whole entry): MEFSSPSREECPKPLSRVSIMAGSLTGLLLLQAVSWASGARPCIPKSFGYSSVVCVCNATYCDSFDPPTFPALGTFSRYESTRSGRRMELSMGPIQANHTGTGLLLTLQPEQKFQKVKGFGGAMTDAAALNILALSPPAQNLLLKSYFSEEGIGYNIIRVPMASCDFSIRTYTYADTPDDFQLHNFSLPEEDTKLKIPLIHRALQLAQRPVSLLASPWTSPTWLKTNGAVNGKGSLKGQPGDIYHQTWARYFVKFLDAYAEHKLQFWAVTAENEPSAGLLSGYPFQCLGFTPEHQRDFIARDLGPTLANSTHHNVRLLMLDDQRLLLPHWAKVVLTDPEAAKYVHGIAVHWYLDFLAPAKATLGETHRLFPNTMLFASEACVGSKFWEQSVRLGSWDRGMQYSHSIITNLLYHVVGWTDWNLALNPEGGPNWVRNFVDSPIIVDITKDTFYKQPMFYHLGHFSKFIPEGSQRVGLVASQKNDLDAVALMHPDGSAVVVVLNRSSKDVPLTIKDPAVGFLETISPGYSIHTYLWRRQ
As to the kind of experiment: Inhibition of human glucocerebrosidase using 4-methylumbelliferyl beta-D-glucoside as substrate at 100 uM preincubated prior substrate addition measured after 45 mins by spectrophotometry.

Assay [13] has as its system HCT-116. As to the kind of experiment: Induction of apoptosis in human HCT116 cells at 15 uM after 14 hrs by Annexin V-propidium iodide staining based flow cytometry. In kind it is functional, cell-based. In short, it runs like this:
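HCT116 (clone 40–16) in low-glucose DMEM with 10% FBS and 1% penicillin–streptomycin, seeded 2.5×10⁵ cells/mL. After 24 h, medium replaced with compound-containing medium; ethanol vehicle to controls. After incubation, cells PBS-washed, trypsinized, stained with Annexin V and propidium iodide, analysed by flow cytometry. Mean ± SD, 3 experiments in triplicate.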

Assay [14] concerns the target Neutral ceramidase (Homo sapiens) (UniProt Q9NR71). As to the kind of experiment: Inhibition of nCDase using CerC12NBD as substrate after 1 hr by HPLC-FD analysis. In short, it runs like this:
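Moh. pAS cells transfected to overexpress neutral ceramidase. Lysates (sonicated in 1 mM Tris–HCl, 0.1 mM EDTA, pH 7.5) incubated 1 h, 37 °C, with 5 µM CerC12NBD in 25 mM Tris–HCl pH 7.5, 1% sodium cholate, ±50 µM compound. Intact cells treated 4 h with 50 µM compound before lysis and assay. Read-out HPLC-fluorescence.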

Assay [15] has as its system A549. In words: Effect on sphingolipidome in human A549 cells assessed as increase in C18-ceramide per 10^6 cells at 10 uM after 24 hrs by UPLC-TOF analysis (reference value: 4.8 +/- 0.5 pmol/10^6 cells). It is filed as functional. An outline of the steps:
as §1

Assay [16] deals with HCT-116. As to the kind of experiment: Effect on sphingolipidome in human HCT116 cells assessed as increase in dihydroceramide per 10^6 cells at 10 uM after 14 hrs by UPLC-TOF analysis relative to control. In kind it is functional. In short, it runs like this:
as §1

In assay [17] the target is T2, Sphingolipid delta(4)-desaturase DES1 (Homo sapiens) (UniProt O15121).
T2 sequence (whole entry): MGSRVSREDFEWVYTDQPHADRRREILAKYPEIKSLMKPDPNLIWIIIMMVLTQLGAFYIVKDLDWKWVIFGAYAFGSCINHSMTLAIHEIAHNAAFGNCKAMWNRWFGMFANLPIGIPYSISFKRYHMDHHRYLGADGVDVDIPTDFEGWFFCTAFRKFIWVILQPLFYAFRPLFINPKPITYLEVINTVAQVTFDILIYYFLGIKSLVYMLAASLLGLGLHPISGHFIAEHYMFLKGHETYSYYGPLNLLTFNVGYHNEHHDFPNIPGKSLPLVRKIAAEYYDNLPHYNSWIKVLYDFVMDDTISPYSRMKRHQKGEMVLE
In words: Inhibition of Des1 in human HCT116 cells assessed as formation of CerC6NBD from dhCerC6NBD at =>100 uM after 4 hrs by HPLC-FD analysis. In kind it is cell-based. The note with it: HCT-116. In short, it runs like this:
(§2)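 Des1 activity in A549 and HCT116 cells: intact cells seeded 2×10⁵/well and incubated 4 h with dhCerC6NBD and compound. Dose–response used cell lysates incubated 4 h with 10 µM dhCerC6NBD plus graded compound. CerC6NBD measured by HPLC with fluorescence detection. IC50 from sigmoidal variable-slope regression; mean ± SD, three experiments in triplicate.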

The target of assay [18] is T2, Sphingolipid delta(4)-desaturase DES1 (Homo sapiens). In words: Inhibition of Des1 in human A549 cells assessed as formation of CerC6NBD from dhCerC6NBD at =>100 uM after 4 hrs by HPLC-FD analysis. In kind it is cell-based. An outline of the steps: as §2

Sequence of Neutral ceramidase (Homo sapiens) (Q9NR71 whole entry): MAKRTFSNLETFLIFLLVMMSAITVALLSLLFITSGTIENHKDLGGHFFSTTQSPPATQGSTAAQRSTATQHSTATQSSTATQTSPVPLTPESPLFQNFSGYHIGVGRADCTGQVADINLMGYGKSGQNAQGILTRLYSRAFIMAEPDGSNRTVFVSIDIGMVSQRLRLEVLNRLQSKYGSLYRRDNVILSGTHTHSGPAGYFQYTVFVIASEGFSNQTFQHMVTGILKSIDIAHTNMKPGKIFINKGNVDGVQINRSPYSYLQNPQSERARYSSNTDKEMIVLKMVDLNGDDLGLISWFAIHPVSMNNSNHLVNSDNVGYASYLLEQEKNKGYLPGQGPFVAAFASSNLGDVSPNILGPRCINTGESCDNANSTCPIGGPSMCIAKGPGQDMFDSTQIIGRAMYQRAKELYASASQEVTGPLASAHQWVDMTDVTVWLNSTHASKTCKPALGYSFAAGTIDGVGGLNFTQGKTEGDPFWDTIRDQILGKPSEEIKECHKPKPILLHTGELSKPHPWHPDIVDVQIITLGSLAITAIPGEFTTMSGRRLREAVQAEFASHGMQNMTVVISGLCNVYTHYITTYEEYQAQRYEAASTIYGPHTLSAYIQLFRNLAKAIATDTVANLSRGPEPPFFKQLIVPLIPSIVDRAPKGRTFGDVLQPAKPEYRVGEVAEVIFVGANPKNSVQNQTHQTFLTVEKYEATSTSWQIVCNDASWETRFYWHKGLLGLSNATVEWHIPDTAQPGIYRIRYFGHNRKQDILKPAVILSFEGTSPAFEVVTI

By inhibition is commonly meant the drop in the measured response relative to a control, in per cent. `CCCCCCCCCCCCCS/C=C/[C@H](CO)NC(=O)CCCCCCC`: the outcome with HCT-116 [1], in the assay on HCT-116 [2], in the assay with HCT-116 [4], with HCT-116 [7], with HCT-116 [9] and with HCT-116 [11] was Active. For the same compound, in the assay with HCT-116 [13], the outcome was Active. Further, the “fold change (FC)” value is 3.5 in the assay with A549 [3] and 8.5 in the assay on HCT-116 [16]. In addition, the Activity in the assay with HCT-116 [5] came out at 1.25 pmol; with HCT-116 [8], 16 pmol; with A549 [15], 11.5 pmol. Moreover, the outcome in the assay on HCT-116 [6] and with HCT-116 [10] was inactive. In addition, the inhibition result in assay [12] and in assay [14] was “inactive” each time.

Regarding `CCCCCCCCCCCCCS/C=C/[C@H](CO)NC(=O)c1ccc(C(C)(C)C)cc1`, the inhibition in assay [17] and in assay [18] was 50% throughout. Besides, the inhibition result in assay [12] and in assay [14] was “inactive” throughout.

As for `CCCCCCCCCCCCCS/C=C/[C@H](CO)NC(=O)C(C)(C)C`, the result in the assay with HCT-116 [1], in the assay with HCT-116 [2], in the assay on HCT-116 [4], in the assay on HCT-116 [7], in the assay with HCT-116 [9] and with HCT-116 [11] was Active. For the same compound, the result with HCT-116 [13] was Active. Besides, the “fold change (FC)” value is 1.9 in the assay on A549 [3] and 4.5 in the assay on HCT-116 [16]. Also, the Activity with HCT-116 [5] is given as 2.17 pmol; in the assay on HCT-116 [8], 10.8 pmol; in the assay on A549 [15], 7 pmol. Also, the result in the assay with HCT-116 [6] and in the assay on HCT-116 [10] was inactive. Also, the inhibition in assay [17] and in [18] was 50% each time. In addition, the inhibition entry in [12] and in assay [14] was “inactive” each time.
